Source: ChEMBL document CHEMBL1126712, “Design, synthesis, and pharmacological evaluation of potent xanthone dicarboxylic acid leukotriene B4 receptor antagonists” (J Med Chem, 1993)

Experiments:
[1] = molecular target: T1, Leukotriene B4 receptor 1 (Homo sapiens, UniProt Q15722); test: Inhibition of binding of [3H]LTB4 to receptor […]
Summary of the method: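 Intact human neutrophils isolated from heparinized blood of normal volunteers (Ficoll-Hypaque, dextran sedimentation, hypotonic lysis) were suspended at 2 × 10⁷ cells/mL in Ca/Mg-free HBSS with 0.1% ovalbumin. Tubes held 0.1 nM final [³H]LTB₄ and compound in DMSO (1.9% final), ran 10 min at 4 °C, then were harvested for scintillation counting. Triplicate tubes; nonspecific binding set with 10 000-fold unlabeled LTB₄.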

[2] = molecular target: T1, Leukotriene B4 receptor 1; test: Inhibition of specific binding of LTB4 ( 0.1 nM) to receptors on intact human neutrophils
Summary of the method: (§1)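 Intact human neutrophils from heparinized venous blood of normal volunteers, isolated by Ficoll-Hypaque centrifugation, dextran 70 sedimentation and hypotonic lysis (≥90% neutrophils, ≥90% viable). Cells at 2 × 10⁷/mL in Ca/Mg-free Hanks' with 0.1% ovalbumin, [³H]LTB₄ final 0.1 nM, compound in DMSO (final 1.9%). Incubation 10 min at 4 °C, harvest, scintillation counting. Nonspecific binding from 10 000-fold excess unlabeled LTB₄. Triplicate tubes.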

[3] = molecular target: T1, Leukotriene B4 receptor 1; test: Relative potency against LTB4 receptor was determined
Homo sapiens [4] = organism: Homo sapiens; test: The activity of suppression of the FMLP-mediated response; type: functional
Summary of the method: (§2)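 Luminol-dependent chemiluminescence of human neutrophils (1 × 10⁷/mL) in Ca/Mg-free Dulbecco's PBS, pH 7.4, with cytochalasin B, stirred at 900 rpm and 37 °C in an aggregometer. Antagonist was added at 2 min, then Ca²⁺/Mg²⁺. After 1 min, luminol and agonist (LTB₄ or FMLP, 30 nM) were added and the maximum response recorded. Cells from five individuals.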

[5] = molecular target: T1, Leukotriene B4 receptor 1; test: Inhibition constant against binding of [3H]LTB4 to human neutrophils; summary of the method: as §1
Homo sapiens [6] = organism: Homo sapiens; test: Inhibition of luminol-dependent chemiluminescence induced by stimulating the neutrophil cells with FMLP (N-formyl-L-methionyl-L-leucyl-l-phenylalanine); type: functional, cell-based; summary of the method: as §2
Homo sapiens [7] = organism: Homo sapiens; test: Inhibition of luminol-dependent chemiluminescence induced by stimulating the neutrophil cells with LTB4.; type: functional, cell-based; summary of the method: as §2
Homo sapiens [8] = organism: Homo sapiens; test: LTB4-induced chemotaxis of the human neutrophils; type: functional
Homo sapiens [9] = organism: Homo sapiens; test: Inhibition of LTB-4 induced chemotaxis of human neutrophils; type: functional
Homo sapiens [10] = organism: Homo sapiens; test: The antagonist activity measured as blockade of the FMLP reaction in neutrophils; type: functional; summary of the method: as §2

T1 sequence (Q15722 whole entry): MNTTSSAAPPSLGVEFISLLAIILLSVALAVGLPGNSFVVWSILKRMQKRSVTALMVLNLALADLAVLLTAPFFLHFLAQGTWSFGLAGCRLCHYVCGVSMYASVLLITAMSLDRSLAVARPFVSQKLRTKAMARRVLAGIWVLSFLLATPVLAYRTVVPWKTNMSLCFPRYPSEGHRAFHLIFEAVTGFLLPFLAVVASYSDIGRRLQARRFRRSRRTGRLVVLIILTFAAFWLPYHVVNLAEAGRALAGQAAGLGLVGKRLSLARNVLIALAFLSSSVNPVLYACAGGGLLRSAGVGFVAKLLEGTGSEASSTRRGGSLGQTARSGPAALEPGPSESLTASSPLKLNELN

SMILES | IC50 [2] [nM] | Relative potency [3] | other results
COc1ccc(/C=C/CCCCOc2ccc(C(=O)c3cccc(C(=O)O)c3)cc2CCC(=O)O)cc1 |  |  | IC50 [1]: 1.9 nM
CCCCCCCCCCOc1ccc(C(=O)c2cccc(C(=O)O)c2)cc1CCC(=O)O | 210 | 10 | 
CCCCCCCCCCOc1cc2oc3ccc(C(=O)O)cc3c(=O)c2cc1CCC(=O)O | 832 | 2.5 | 
CCCCCCCCCCOc1ccc2c(=O)c3cccc(C(=O)O)c3oc2c1CCC(=O)O | 2100 | 1 | 
CCCCCCCCCCOc1cc2oc3c(C(=O)O)cccc3c(=O)c2cc1CCC(=O)O | 1770 | 1.2 | 

Continued, in another order:

IC50 [2] [nM] | Relative potency [3] | SMILES | other results
6.2 | 338 | COc1ccc(/C=C/CCCCOc2ccc3c(=O)c4cc(C(=O)O)ccc4oc3c2CCC(=O)O)cc1 | IC50 (Homo sapiens [4]): 2170 nM; Ki [5]: 5.9 nM; IC50 (Homo sapiens [6]): 1600 nM; IC50 (Homo sapiens [7]): 55 nM; IC50 (Homo sapiens [8]): 899 nM
43 | 49 | CCCCCCCCCCOc1ccc2c(=O)c3cc(C(=O)O)ccc3oc2c1CCC(=O)O | IC50 (Homo sapiens [6]): 734 nM; IC50 (Homo sapiens [7]): 342 nM; IC50 (Homo sapiens [9]): 7900 nM; IC50 (Homo sapiens [10]): 1210 nM
